Assay results pooled from the literature.
Protocols differ between the studies behind these lines.
AVPR1A: Vasopressin V1a receptor (AVPR1A, Homo sapiens, UniProt P37288)
GSK3B: Glycogen synthase kinase-3 beta (GSK3B, Homo sapiens, UniProt P49841)
PTGS2: Prostaglandin G/H synthase 2 (PTGS2, Ovis aries, UniProt P79208)

COc1cc(NC(C)=O)c(Cl)cc1C(=O)Nc1nccs1  inhibition (AVPR1A; cell-free assay; 10 µM): -0.8%
CC/C(=N\NC(=O)NCc1cccc(O)c1)c1ccc(O)c(C)c1O  inhibition ([Pyruvate dehydrogenase (acetyl-transferring)] kinase isozyme 2, mitochondrial (PDK2, Homo sapiens, UniProt Q15119); enzyme activity; inhibitor; 0.1 µM): -2.1%
Cc1c(C(N)=O)cc([N+](=O)[O-])cc1[N+](=O)[O-]  inhibition (GSK3B; enzyme activity; inhibitor; ADP detection; 100 µM): 17.1%
O=c1c(O)c(-c2ccc(O)cc2)oc2cc(O[C@@H]3O[C@H](CO)[C@@H](O)[C@H](O)[C@H]3O)cc(O)c12  inhibition (PTGS2; enzyme activity; inhibitor; absorbance; 50 µM): 66.3%
CCN(CC)c1ccc(C2=NNC(=O)CC2C)cc1[N+](=O)[O-] (stereo not shown)  inhibition (High affinity cGMP-specific 3',5'-cyclic phosphodiesterase 9A (PDE9A, Homo sapiens, UniProt O76083); enzyme activity; inhibitor; 0.1 µM): 2%
CC(=O)c1nn(CC(=O)N2C[C@H](F)C[C@H]2C(=O)Nc2cccc(Br)n2)c2ccc(-c3cnc(C)nc3)cc12  inhibition (Cathepsin G (CTSG, Homo sapiens, UniProt P08311); enzyme activity; inhibitor; 10 µM): 0.4%
Ic1cccc2cnccc12  inhibition (Protein mono-ADP-ribosyltransferase PARP11 (PARP11, Homo sapiens, UniProt Q9NR21); enzyme activity; inhibitor; 10 µM): 26%
O=c1c(O)c(-c2ccc(O)cc2)oc2cc(O)cc(O)c12  inhibition (PTGS2; enzyme activity; inhibitor; absorbance; 50 µM): 52.2%
O=C(CSc1nc2nccnc2c(=O)n1CCc1ccccc1)Nc1nccs1  inhibition (Phosphatidylinositol 4-kinase type 2-beta (PI4K2B, Homo sapiens, UniProt Q8TCG2); enzyme activity; inhibitor; 10 µM): -11%
O=C([O-])c1ccccc1-c1c2cc(I)c(=O)c(I)c-2oc2c(I)c([O-])c(I)cc12.[Na+].[Na+]  inhibition (GSK3B; enzyme activity; inhibitor; ADP detection; 100 µM): 87.5%
C[C@@H]1O[C@@H](OC[C@H]2O[C@@H](O[C@H]3[C@H](Oc4c(-c5ccc(O)cc5)oc5cc(O)cc(O)c5c4=O)O[C@H](CO)[C@@H](O)[C@@H]3O)[C@H](O)[C@@H](O)[C@@H]2O)[C@H](O)[C@H](O)[C@H]1O  inhibition (PTGS2; enzyme activity; inhibitor; absorbance; 50 µM): 57.5%
O=C(C1CCCCC1)N1CC(=O)N2CCc3ccccc3C2C1 (stereo not shown)  inhibition (GSK3B; enzyme activity; inhibitor; ADP detection; 100 µM): 8.2%
O=C(c1ccc(Cl)cc1)N(Cc1ccccc1)C1CCCCC1  inhibition (Motilin receptor (MLNR, Homo sapiens, UniProt O43193); cell-free assay; 10 µM): 18.7%
CC[C@H]1C(=O)OC[C@@H]1Cc1cncn1C.O=[N+]([O-])O  inhibition (GSK3B; enzyme activity; inhibitor; ADP detection; 100 µM): 28.2%
CN(C)C1CCN(CC#Cc2nn(C3CCCC3)c3nc(NCc4ccccc4)ncc23)C1 (stereo not shown)  inhibition (Protein-tyrosine kinase 6 (PTK6, Homo sapiens, UniProt Q13882); enzyme activity; inhibitor; FRET; 10 µM): 6%
COc1cc([C@@H]2c3cc4c(cc3[C@@H](O[C@@H]3O[C@@H]5CO[C@@H](C)O[C@H]5[C@H](O)[C@H]3O)[C@H]3COC(=O)[C@H]23)OCO4)cc(OC)c1O  inhibition (GSK3B; enzyme activity; inhibitor; ADP detection; 100 µM): 15.4%
CNc1cc(Oc2cc(C(=O)Nc3cc(N4CCN(C)CC4)cc(C(F)(F)F)c3)ccc2C)ncn1  inhibition (1-phosphatidylinositol 3-phosphate 5-kinase (PIKFYVE, Homo sapiens, UniProt Q9Y2I7); target engagement in cells; inhibitor; chemoproteomics; Huh-7; 1 µM): -98.4%
Oc1cccc(Nc2nc(-c3ccc(F)cc3F)cs2)c1  inhibition (AVPR1A; cell-free assay; 10 µM): 1.2%
Cc1[nH]c(=O)c(C#N)cc1-c1ccncc1  inhibition (GSK3B; enzyme activity; inhibitor; ADP detection; 100 µM): 27.6%
